Experimental data: ChEMBL document CHEMBL3217512, “Indole/triazole conjugates are selective inhibitors and inducers of bacterial biofilms” (Medchemcomm, 2013)

Tests used:
Staphylococcus aureus [1] = assay: Antimicrobial activity against methicillin-resistant Staphylococcus aureus BAA 44 assessed as effect on planktonic growth at IC50 after 2 to 24 hrs by colony count method; assay type: organism-based; conditions: in vivo
Staphylococcus aureus [2] = assay: Antimicrobial activity against methicillin-resistant Staphylococcus aureus BAA 44 assessed as effect on planktonic growth at PC75 after 2 to 24 hrs by colony count method; assay type: organism-based; conditions: in vivo
Staphylococcus aureus [3] = assay: Antimicrobial activity against methicillin-resistant Staphylococcus aureus BAA 44 assessed as effect on planktonic growth at PC50 after 2 to 24 hrs; assay type: organism-based; conditions: in vivo
Staphylococcus aureus [4] = assay: Induction of biofilm formation in methicillin-resistant Staphylococcus aureus BAA 44 at 50 uM after 24 hrs by crystal violet staining-based assay relative to control; assay type: functional
Outline: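 Static biofilm development in MRSA, read out by crystal violet staining against an untreated control. Initial screen at 150 μM. Inhibitors then went to dose-response, with IC50 taken as the concentration giving 50% inhibition of biofilm growth. Induction was judged at 50 μM: under 50% induction counted as "inducer", over 50% as "strong inducer".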

Staphylococcus aureus [5] = assay: Inhibition of biofilm formation in Staphylococcus aureus 29213 at 150 uM after 24 hrs by crystal violet staining-based assay relative to control; assay type: functional; conditions: Staphylococcus aureus, 29213, 24 h
Staphylococcus aureus [6] = assay: Antimicrobial activity against Staphylococcus aureus 29213 assessed as effect on planktonic growth at IC50 after 2 to 24 hrs; assay type: organism-based; conditions: in vivo
Escherichia coli [7] = assay: Antimicrobial activity against Escherichia coli K-12 ER2718 assessed as effect on planktonic growth at IC50 after 2 to 24 hrs by colony count method; assay type: organism-based
Staphylococcus aureus [8] = assay: Antimicrobial activity against methicillin-resistant Staphylococcus aureus BAA 44 assessed as effect on planktonic growth at PC75 after 2 to 24 hrs; assay type: organism-based; conditions: in vivo
Staphylococcus aureus [9] = assay: Antimicrobial activity against methicillin-resistant Staphylococcus aureus BAA 44 assessed as effect on planktonic growth at PC50 after 2 to 24 hrs by colony count method; assay type: organism-based; conditions: in vivo
Staphylococcus aureus [10] = assay: Antimicrobial activity against methicillin-resistant Staphylococcus aureus BAA 44 assessed as effect on planktonic growth at PC25 after 2 to 24 hrs; assay type: organism-based; conditions: in vivo
Acinetobacter baumannii [11] = assay: Inhibition of biofilm formation in Acinetobacter baumannii 19606 at 150 uM after 24 hrs by crystal violet staining-based assay relative to control; assay type: functional; conditions: ATCC 19606 = CIP 70.34 = JCM 6841, 24 h
Acinetobacter baumannii [12] = assay: Antimicrobial activity against Acinetobacter baumannii 19606 assessed as effect on planktonic growth at IC50 after 2 to 24 hrs; set-up: species or system ATCC 19606
Acinetobacter baumannii [13] = assay: Antimicrobial activity against Acinetobacter baumannii 19606 assessed as effect on planktonic growth at IC50 after 2 to 24 hrs by colony count method; set-up: species or system ATCC 19606
Escherichia coli [14] = assay: Inhibition of biofilm formation in Escherichia coli K-12 ER2718 at 150 uM after 24 hrs by crystal violet staining-based assay relative to control; assay type: functional; conditions: K-12 ER2718, 24 h
Staphylococcus aureus [15] = assay: Antimicrobial activity against methicillin-resistant Staphylococcus aureus BAA 44 assessed as effect on planktonic growth at PC25 after 2 to 24 hrs by colony count method; assay type: organism-based; conditions: in vivo
Escherichia coli [16] = assay: Antimicrobial activity against Escherichia coli K-12 ER2718 assessed as effect on planktonic growth at IC50 after 2 to 24 hrs; assay type: organism-based
Staphylococcus aureus [17] = assay: Antimicrobial activity against methicillin-resistant Staphylococcus aureus BAA 44 assessed as effect on planktonic growth at 50 uM after 2 to 24 hrs; assay type: organism-based
Outline: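 Growth-curve analysis of planktonic MRSA in the presence of each biofilm inducer at 50 μM, to check for toxicity.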

Staphylococcus aureus [18] = assay: Antimicrobial activity against Staphylococcus aureus 29213 assessed as effect on planktonic growth at IC50 after 2 to 24 hrs by colony count method; assay type: organism-based; conditions: in vivo
Staphylococcus aureus [19] = assay: Antimicrobial activity against methicillin-resistant Staphylococcus aureus BAA 44 assessed as effect on planktonic growth at IC50 after 2 to 24 hrs; assay type: organism-based; conditions: in vivo

## CCCCCCNC(=O)Cn1cc(Cc2c(Br)[nH]c3ccccc23)nn1
Staphylococcus aureus [1]
  Activity: Non-toxic
Staphylococcus aureus [2]
  Activity: Non-toxic
Staphylococcus aureus [3]
  Activity: Non-toxic
Staphylococcus aureus [4]
  Activity: <50%
Staphylococcus aureus [5]
  inhibition at 150 µM: < 5%
Staphylococcus aureus [6]
  Activity: Non-toxic
Escherichia coli [7]
  Activity: Non-toxic
Staphylococcus aureus [8]
  Activity: Non-toxic
Staphylococcus aureus [9]
  Activity: Non-toxic
Staphylococcus aureus [10]
  Activity: Non-toxic
Acinetobacter baumannii [11]
  inhibition at 150 µM: 17%
Acinetobacter baumannii [12]
  Activity: Non-toxic
Acinetobacter baumannii [13]
  Activity: Non-toxic
Escherichia coli [14]
  inhibition at 150 µM: < 5%
Staphylococcus aureus [15]
  Activity: Non-toxic
Escherichia coli [16]
  Activity: Non-toxic
Staphylococcus aureus [17]
  Activity: Non-toxic
Staphylococcus aureus [18]
  Activity: Non-toxic
Staphylococcus aureus [19]
  Activity: Non-toxic
